From ChEMBL document CHEMBL1275356, “Redox-silent tocotrienol esters as breast cancer proliferation and migration inhibitors” (Bioorg Med Chem, 2010)

Legend:
MDA-MB-231 = assay: Antimigratory activity against human MDA-MB-231 at 5 uM after 24 hrs by wound-healing assay; format: functional; conditions: MDA-MB-231, 24 h
In short: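 MDA-MB-231 grown in RPMI 1640 with 10 mM HEPES, 4 mM L-glutamine, 10% FBS, 5% CO2, 37 °C. Confluent (>95%) monolayers scratched with pipette tip, washed with PBS, then given compound in DMSO at 5 µM (DMSO vehicle control), in triplicate. After 24 h under serum starvation, cells fixed and Diff Quick stained. Migrated cells counted in ≥3 random 400× fields, mean ± SEM.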

[1] = Stability of the compound in rat plasma after 4 hrs by HPLC method relative to zero time concentration; format: ADME, cell-free; conditions: read-out: Stability
In short: (§1)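 50 µg/mL compound dissolved in rat plasma in amber vials and incubated at 37 °C. Samples taken at 0, 0.5, 1, 2, 4, 6 and 24 h, mixed with 100 µL methanol, centrifuged 14,000 rpm for 10 min. Supernatant analysed by HPLC with UV at 295 nm, relative to zero-time concentration.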

[2] = Stability of the compound in rat plasma after 24 hrs by HPLC method relative to zero time concentration; format: ADME, cell-free; conditions: read-out: Stability; in short: as §1
[3] = Solubility of the compound in phosphate buffer at pH 7.4 after up to 24 hrs by HPLC method relative to alpha-tocotrienol; format: physicochemical; conditions: pH 7.4, 24 h
In short: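 About 5.6 mg compound added to 3 mL pH 7.4 phosphate buffer in amber vials and shaken at 25 °C for 24 h. Centrifuged 5000 rpm, 10 min; clear supernatant sampled at 0, 1, 2, 4, 6 and 24 h. Concentration determined by HPLC with UV at 295 nm.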

[4] = Chemical stability of the compound in phosphate buffer at pH 7.4 after 24 hrs by HPLC method relative to zero time concentration; format: physicochemical
In short: (§2)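 500 µg/mL compound dissolved in pH 7.4 phosphate buffer in amber vials and kept at 37 °C. Samples taken at 0, 0.5, 1, 2, 4, 6 and 24 h, mixed with equal volume methanol, analysed by HPLC with UV at 295 nm. Amount expressed relative to the zero-time concentration.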

[5] = Cytotoxicity against mouse +SA cells after 24 hrs by MTT assay; format: functional, cell-based; conditions: +SA cell
In short: (§3)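 Compounds dissolved in DMSO, conjugated overnight to 10% BSA at 37 °C, tested at 0–40 µM, final DMSO <0.1%. +SA cells seeded at 5 × 10⁴/well or CL-S1 at 1 × 10⁵/well (six wells/group), grown 3 days (~70% confluent), then treated 24 h. MTT 0.42 mg/mL, 4 h at 37 °C; crystals dissolved in isopropanol, read at 570 nm. Cell number from standard curve; IC50 by linear regression.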

[6] = Cytotoxicity against mouse CL-S1 cells assessed as cell viability after 24 hrs by MTT assay; format: cell-based; conditions: cl-s1, 24 h; in short: as §3
[7] = Chemical stability of the compound in phosphate buffer at pH 7.4 after 1 hr by HPLC method relative to zero time concentration; format: physicochemical; conditions: pH 7.4, 1 h; in short: as §2

Row | SMILES | inhibition at 5 µM (MDA-MB-231) | IC50 [5] | also measured
1 | CC(C)=CCC/C(C)=C/CC/C(C)=C/CC[C@]1(C)CCc2c(C)c(OC(=O)/C=C\C(=O)O)c(C)c(C)c2O1 | 50% | 0.52 µM | remaining at 4 h [1]: 81%; remaining at 24 h [2]: 43%; fold change (FC) [3]: 1000; remaining at 24 h ([4]; phosphate buffer, pH 7.4, read-out: Stability): 100%
2 | CC(C)=CCC/C(C)=C/CC/C(C)=C/CC[C@]1(C)CCc2cc(OC(=O)CC(C)CC(=O)O)c(C)c(C)c2O1 (stereo not given in full) | – | 19.2 µM | Activity [6]: Non-toxic
3 | CC(=O)Oc1ccc(/C=C/C(=O)Oc2cc3c(c(C)c2C)O[C@](C)(CC/C=C(\C)CC/C=C(\C)CCC=C(C)C)CC3)cc1OC(C)=O | – | > 40 µM | Activity [6]: Non-toxic
4 | CC(C)=CCC/C(C)=C/CC/C(C)=C/CC[C@]1(C)CCc2cc(OC(=O)c3ccccc3)c(C)c(C)c2O1 | 50% | 6.55 µM | Activity [6]: Non-toxic
5 | CC(C)=CCC/C(C)=C/CC/C(C)=C/CC[C@]1(C)CCc2c(C)c(OC(=O)c3cc(C(=O)O)ccc3C(=O)O)c(C)c(C)c2O1 | 50% | 1.46 µM | –
6 | CC(C)=CCC/C(C)=C/CC/C(C)=C/CC[C@]1(C)CCc2cc(O)c(C)c(C)c2O1 [GAMMA-TOCOTRIENOL] | – | 4 µM | –
7 | CC(C)=CCC/C(C)=C/CC/C(C)=C/CC[C@]1(C)CCc2c(C)c(OC(=O)c3ccc(C(=O)O)cc3C(=O)O)c(C)c(C)c2O1 | 50% | 1.5 µM | –
8 | CC(C)=CCC/C(C)=C/CC/C(C)=C/CC[C@]1(C)CCc2cc(OC(=O)c3ccc(C(=O)O)cc3C(=O)O)c(C)c(C)c2O1 | – | 0.62 µM | –
9 | CC(=O)Oc1cc(C(=O)Oc2cc3c(c(C)c2C)O[C@](C)(CC/C=C(\C)CC/C=C(\C)CCC=C(C)C)CC3)cc(OC(C)=O)c1OC(C)=O | – | 1.72 µM | –
10 | CC(C)=CCC/C(C)=C/CC/C(C)=C/CC[C@]1(C)CCc2cc(OC(=O)c3cc(C(=O)O)ccc3C(=O)O)c(C)c(C)c2O1 | – | 1.44 µM | –
11 | CC(C)=CCC/C(C)=C/CC/C(C)=C/CC[C@]1(C)CCc2c(C)c(O)c(C)c(C)c2O1 [ALPHA-TOCOTRIENOL] | – | 5 µM | Stability [7]: Unstable; Stability ([4]; buffer, pH 7.4, 24 h): Unstable
12 | CC(C)=CCC/C(C)=C/CC/C(C)=C/CC[C@]1(C)CCc2cc(OC(=O)c3cc(C(=O)O)ccc3C(=O)O)cc(C)c2O1 | 50% | 1.5 µM | –
13 | CC(C)=CCC/C(C)=C/CC/C(C)=C/CC[C@]1(C)CCc2cc(O)cc(C)c2O1 [DELTA-TOCOTRIENOL] | – | 3 µM | –
14 | CC(C)=CCC/C(C)=C/CC/C(C)=C/CC[C@]1(C)CCc2cc(OC(=O)/C=C\C(=O)O)cc(C)c2O1 | – | 0.87 µM | –
15 | CC(C)=CCC/C(C)=C/CC/C(C)=C/CC[C@]1(C)CCc2cc(OC(=O)/C=C\C(=O)O)c(C)c(C)c2O1 | 50% | 2.3 µM | –
